Blank lines part the entries; values can stand above or below the compound they belong to. Non-standard residues stand in square brackets, D forms with d. Residues, ends and D or L forms follow the SMILES beside them. No end group written: not given here. *: point of attachment. FITC = O=C1OC2(c3ccc(O)cc3Oc3cc(O)ccc32)c2ccc(NC(=S)*)cc21; βAla = NCCC(=O)O
Columns and labels:
MBP‐GS‐AF9 AHD = target: T1, MBP‐GS‐AF9 AHD (Homo sapiens, UniProt P42568); test: Fluorescence polarization direct binding, MBP-GS-AF9 AHD
T1 sequence (P42568 500-568): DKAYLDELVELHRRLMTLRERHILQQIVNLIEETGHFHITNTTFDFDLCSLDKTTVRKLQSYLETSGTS
Outline: (§1)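 Fusion protein expressed at 18°C in Rosetta (DE3) cells in TB medium. Cells were lysed by sonication in 50 mM Tris 7.4, 150 mM NaCl, 10% glycerol, 20 mM imidazole, 3 mM TCEP. Protein was captured on Ni-NTA, eluted with a 50–250 mM imidazole gradient, TEV-treated overnight (1:100 w/w), then run on Superdex 200 SEC. Stored at −80°C in 25 mM Tris 7.4, 150 mM NaCl, 1 mM TCEP.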

MBP‐RITK‐AF9 AHD = target: T2, MBP‐RITK‐AF9 AHD (Homo sapiens, UniProt P42568); test: Fluorescence polarization direct binding, MBP-RITK-AF9 AHD
T2 sequence (P42568 500-568): T1 sequence (P42568 500-568)
Outline: as §1

[1] = target: MBP‐AAA‐AF9 AHD Q336C/A502C (Homo sapiens, UniProt P42568, A502C/Q361C); test: Fluorescence polarization direct binding, MBP-AAA-AF9 AHD Q336C/A502C
Outline: as §1

[2] = target: MBP‐AAAA‐AF9 AHD Q336C/K501C (Homo sapiens, UniProt P42568, Q361C); test: Fluorescence polarization direct binding, MBP-AAAA-AF9 AHD Q336C/K501C
Outline: as §1

MBP‐AAAA‐AF9 AHD = target: T3, MBP‐AAAA‐AF9 AHD (Homo sapiens, UniProt P42568); test: Fluorescence polarization direct binding, MBP-AAAA-AF9 AHD
T3 sequence (P42568 500-568): T1 sequence (P42568 500-568)

MBP‐AAA‐AF9 AHD = target: T4, MBP‐AAA‐AF9 AHD (Homo sapiens, UniProt P42568); test: Fluorescence polarization direct binding, MBP-AAA-AF9 AHD
T4 sequence (P42568 500-568): T1 sequence (P42568 500-568)

AF9 AHD = conditions: cited from earlier work; for interaction sites within the DOT1L sequence: ref Kuntimaddi et al., 2015
ENL AHD = conditions: ref Kabra & Bushweller, 2022; cited from earlier work
[3] = target: DOT1L (879–888 aa) derived fluorescent labeled peptide; test: fluorescence polarisation
[4] = target: AF4 (761–770 aa) derived fluorescent labeled peptide (UniProt P51825); test: fluorescence polarisation

Compound: CC[C@H](C)[C@H](NC(=O)[C@H](CCCCN)NC(=O)[C@@H](NC(=O)[C@H](CCSC)NC(=O)[C@H](CC(C)C)NC(=O)CCNC(=O)CCNC(=O)[C@H](CCCCNC(=S)Nc1ccc2c(c1)C(=O)OC21c2ccc(O)cc2Oc2cc(O)ccc21)NC(C)=O)C(C)C)C(=O)N[C@H](C(=O)N[C@@H](CC(C)C)C(=O)N[C@@H](CC(=O)O)C(=O)N[C@@H](CC(C)C)C(=O)N[C@@H](CC(C)C)C(N)=O)[C@@H](C)O [AF4 (761–770 aa)] (Ac-K(FITC)[βAla][βAla]LMVKITLDLL-NH2)
Kd (MBP‐GS‐AF9 AHD): 3.7 ± 0.94 nM
Kd (MBP‐RITK‐AF9 AHD): 1.31 ± 0.05 nM
Kd [1]: 3.49 ± 0.18 nM
Kd [2]: 1.26 ± 0.11 nM

Compound: CC[C@H](C)[C@H](NC(=O)[C@H](CO)NC(=O)[C@@H](NC(=O)[C@@H]1CCCN1C(=O)[C@H](CC(C)C)NC(=O)CCNC(=O)CCNC(=O)[C@H](CCCCNC(=S)Nc1ccc2c(c1)C(=O)OC21c2ccc(O)cc2Oc2cc(O)ccc21)NC(C)=O)C(C)C)C(=O)N1CCC[C@H]1C(=O)N[C@@H](CC(C)C)C(=O)N[C@@H](C)C(=O)N[C@@H](CO)C(=O)N[C@H](C(N)=O)C(C)C [DOT1L (879–888 aa)] (Ac-K(FITC)[βAla][βAla]LPVSIPLASV-NH2)
Kd (MBP‐GS‐AF9 AHD): 17.9 ± 3.49 nM
Kd (MBP‐AAAA‐AF9 AHD): 15.6 ± 1.93 nM
Kd (MBP‐RITK‐AF9 AHD): 7.86 ± 0.76 nM
Kd (MBP‐AAA‐AF9 AHD): 8.79 ± 0.41 nM
Kd [1]: 20.9 ± 2.59 nM
Kd [2]: 10.7 ± 2.84 nM

Compound: AF4 peptide: AF4 peptide of prior reports (LMVKITLDLL; also: fluorescent label, dye and position not given here)
affinity for AF9 AHD relative to DOT1L peptide (AF9 AHD; prior reports, ref Kabra & Bushweller, 2022, Shen et al., 2013): higher affinity

Compound: BCOR peptide (1176–1228): longer BCOR peptide (1176–1228) (TNSSSNHLEDPHYSELTNLKVCIELTGLHPKKQRHLLHLRERWEQQVSAADGK; UniProt Q6W2J9 1176-1228, looked up, fragment)
binding affinity compared with short peptide (1176–1207) (ENL AHD): higher binding affinity
binding affinity compared with short peptide (1176–1207) (AF9 AHD; AF9 AHD, ref Kabra & Bushweller, 2022): higher binding affinity

Compound: LELQISIVEL [LELQISIVEL (638–647)]
interaction sites within the DOT1L sequence (AF9 AHD): interaction sites

Compound: LPISIPLSTV [LPISIPLSTV (865–874)]
binding site for the AHD (AF9 AHD; mapped 10-amino acid DOT1L peptide, ref Grigsby et al., 2021, Shen et al., 2013): binding site for the AHD

Compound: LPVSIPLASV [LPVSIPLASV (879–888)]
interaction sites within the DOT1L sequence (AF9 AHD): interaction sites

Kd [3]: 15.6 nM
Compound: MBP‐AAAA‐AF9 AHD (from UniProt P42568 500-568) (domain or fragment)

Kd [4]: 1.26 nM
Kd [3]: 10.7 nM
Compound: MBP‐AAAA‐AF9 AHD Q336C/K501C (from UniProt P42568 500-568) (domain or fragment)

Kd [3]: 8.79 nM
Compound: MBP‐AAA‐AF9 AHD (from UniProt P42568 500-568) (domain or fragment)

Kd [3]: 20.9 nM
Compound: MBP‐AAA‐AF9 AHD Q336C/A502C (from UniProt P42568 500-568) (domain or fragment)

Kd [3]: 17.9 nM
Compound: MBP‐GS‐AF9 AHD (from UniProt P42568 500-568) (domain or fragment)

Kd [4]: 1.31 nM
Kd [3]: 7.86 nM
Compound: MBP‐RITK‐AF9 AHD (from UniProt P42568 500-568) (domain or fragment)
